Results on two compounds are retold here after ChEMBL document CHEMBL1781999, “Lead optimization of aryl and aralkyl amine-based triazolopyrimidine inhibitors of Plasmodium falciparum dihydroorotate dehydrogenase with antimalarial activity in mice” (J Med Chem, 2011).

Each structure is given as a SMILES string. Calls of active or inactive are those of the source. No cut-off for these calls is given here.

The nature of data set [1]: Terminal elimination half life in Sprague-Dawley rat at 18.6 mg/kg, po by LC-MS analysis. It counts as ADME, organism-based. Further details: dose 18.6 mg/kg, route oral. The conditions noted are these: in vivo, read-out: beta t1/2 (converted). The gist of the method: (§1)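 Overnight-fasted male Sprague Dawley rats (n=2 per dose). IV dosing was a 10 min jugular infusion in a solution vehicle of DMSO and acid with Captisol or Tween/glucose, depending on compound; oral dosing was by gavage as a suspension.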

Data set [2] can be described thus: Cmax in Sprague-Dawley rat at 18.6 mg/kg, po by LC-MS analysis. It counts as ADME, organism-based. Further details: dose 18.6 mg/kg, route oral. The conditions noted are these: in vivo. The gist of the method: (§2)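 Overnight-fasted male Sprague Dawley rats (n=2 per compound) gavaged with an aqueous suspension (DMSO, cellulose, benzyl alcohol, Tween 80 in water); food returned 4 h post-dose. Arterial blood via carotid cannula up to 24 h into heparinized tubes with stabilization cocktail. Plasma acetonitrile-precipitated, LC-MS against blank-plasma standards. AUC by non-compartmental analysis; Cmax read from profiles.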

Data set [3] relates to Rattus norvegicus. Put plainly: Volume of distribution at steady state in Sprague-Dawley rat at 2.9 mg/kg, iv by LC-MS analysis. It counts as ADME, organism-based. More on the design: dose 2.9 mg/kg, route intravenous. The conditions noted are these: in vivo. In short, it runs like this:
as §1

Data set [4] in a line: Oral bioavailability in Sprague-Dawley rat at 18.6 mg/kg by LC-MS analysis. It counts as ADME, organism-based. The conditions noted are these: in vivo. The gist of the method: (§3)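 Overnight-fasted male Sprague Dawley rats, dosed orally by gavage as an aqueous suspension, n=2. Arterial blood taken via carotid cannula up to 24 h; plasma measured by LC-MS. %F = mean dose-normalized oral AUC0-24h versus IV AUC0-24h at the higher IV dose (5 mg/kg or 3 mg/kg, depending on compound); treated as an estimate.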

A short description of data set [5]: AUC (0 to infinity) in Sprague-Dawley rat at 18.6 mg/kg, po by LC-MS analysis. It counts as ADME, organism-based. More on the design: time infinity, dose 18.6 mg/kg, route oral. The conditions noted are these: plasma. The gist of the method: as §2
The test system of data set [6] is Rattus norvegicus. Put plainly: Terminal elimination half life in Sprague-Dawley rat at 2.9 mg/kg, iv by LC-MS analysis. It counts as ADME, organism-based. Further details: dose 2.9 mg/kg, route intravenous. The conditions noted are these: in vivo. In short, it runs like this: as §1
Data set [7] has as its system Rattus norvegicus. Put plainly: Terminal elimination half life in Sprague-Dawley rat at 0.9 mg/kg, iv by LC-MS analysis. It counts as ADME, organism-based. Further details: dose 0.9 mg/kg, route intravenous. The conditions noted are these: in vivo. In short, it runs like this:
as §1

Data set [8] relates to Plasmodium berghei ANKA. Put plainly: Antimalarial activity against Plasmodium berghei ANKA NK65 infected in Swiss Webster mouse assessed as complete cure of animal at 100 mg/kg, po bid measured on day 9 by light microscopic analysis. It counts as functional, organism-based. Further details: dose 100 mg/kg.
Data set [9] concerns Rattus norvegicus. Put plainly: Volume of distribution at steady state in Sprague-Dawley rat at 0.9 mg/kg, iv by LC-MS analysis. It counts as ADME, organism-based. Further details: dose 0.9 mg/kg, route intravenous. The conditions noted are these: in vivo. The gist of the method:
as §1

Data set [10] relates to Rattus norvegicus. Put plainly: Terminal elimination half life in Sprague-Dawley rat at 5.1 mg/kg, iv by LC-MS analysis. It counts as ADME, organism-based. Further details: dose 5.1 mg/kg, route intravenous. The conditions noted are these: in vivo. In short, it runs like this: as §1
The test system of data set [11] is Rattus norvegicus. Put plainly: Volume of distribution at steady state in Sprague-Dawley rat at 1 mg/kg, iv by LC-MS analysis. It counts as ADME, organism-based. More on the design: dose 1 mg/kg, route intravenous. The conditions noted are these: in vivo. In short, it runs like this: as §1
In data set [12] the test system is Rattus norvegicus. Put plainly: Terminal elimination half life in Sprague-Dawley rat at 20.1 mg/kg, po by LC-MS analysis. It counts as ADME, organism-based. Further details: dose 20.1 mg/kg, route oral. The conditions noted are these: in vivo. In short, it runs like this:
as §1

Data set [13] is described as follows: Antimalarial activity against Plasmodium berghei ANKA NK65 infected in po dosed Swiss Webster mouse assessed as reduction of parasitemia level administered qd for 4 days measured 24 hrs after last dose by light microscopic analysis. It counts as functional.
Data set [14] concerns Plasmodium berghei ANKA. Put plainly: Antimalarial activity against Plasmodium berghei ANKA NK65 infected in Swiss Webster mouse assessed as complete reduction of parasitemia level at 50 mg/kg, po bid administered for 4 days measured 24 hrs after last dose by light microscopic analysis. It counts as functional, organism-based. More on the design: dose 50 mg/kg.
Data set [15] deals with Rattus norvegicus. Put plainly: Cmax in Sprague-Dawley rat at 20.1 mg/kg, po by LC-MS analysis. It counts as ADME, organism-based. The conditions noted are these: in vivo. Further details: dose 20.1 mg/kg, route oral. The gist of the method:
as §2

For data set [16], the system named is Rattus norvegicus. Put plainly: Oral bioavailability in Sprague-Dawley rat at 20.1 mg/kg by LC-MS analysis. It counts as ADME, organism-based. The conditions noted are these: in vivo. In short, it runs like this: as §3
Data set [17] relates to Rattus norvegicus. Put plainly: AUC (0 to infinity) in Sprague-Dawley rat at 20.1 mg/kg, po by LC-MS analysis. It counts as ADME, organism-based, Plasma. More on the design: time infinity, dose 20.1 mg/kg, route oral. The conditions noted are these: in vivo. The gist of the method:
as §2

The subject of data set [18] is Rattus norvegicus. Put plainly: Volume of distribution at steady state in Sprague-Dawley rat at 5.1 mg/kg, iv by LC-MS analysis. More on the design: dose 5.1 mg/kg, route intravenous. It counts as ADME, organism-based. The conditions noted are these: in vivo. In short, it runs like this:
as §1

The subject of data set [19] is Rattus norvegicus. Put plainly: Terminal elimination half life in Sprague-Dawley rat at 1 mg/kg, iv by LC-MS analysis. It counts as ADME, organism-based. Further details: dose 1 mg/kg, route intravenous. The conditions noted are these: in vivo. In short, it runs like this:
as §1

In data set [20] the test system is Plasmodium berghei ANKA. Put plainly: Antimalarial activity against Plasmodium berghei ANKA NK65 infected in Swiss Webster mouse assessed as complete reduction of parasitemia level at 100 mg/kg, po qd administered for 4 days measured 24 hrs after last dose by light microscopic analysis. Further details: dose 100 mg/kg. It counts as functional, organism-based. In short, it runs like this: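 Female Swiss Webster mice, 8-10 weeks old (20-22 g), infected intraperitoneally with 2 × 10^7 P. berghei NK65 ANKA-infected erythrocytes. Oral doses in CMC vehicle (200 μL), first given 3 h post-infection, then at 24, 48 and 72 h. Parasitemia followed daily from 24 h by light microscopy at 1000× oil immersion, counting ≥10 fields of >100 erythrocytes. Mice losing ≥20% body weight were euthanized.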

Take `Cc1cc(Nc2cc(F)c(C(F)(F)F)c(F)c2)n2ncnc2n1`: the half-life in data set [1] is 17.6 h. In addition, in data set [2], the Cmax was 34.3 µM. Further, the Vdss in the data set with Rattus norvegicus [3] amounted to 0.5 L/kg; with Rattus norvegicus [9], 0.4 L/kg. For the same compound, in data set [4], the bioavailability was greater than 100%. Besides, in data set [5], the AUC(0-inf) was 1250 µM·h. The results for the “beta t1/2” value with Rattus norvegicus [6] and with Rattus norvegicus [7] were 4.5 h and 1.6 h, respectively. The result in the data set on Plasmodium berghei ANKA [8] was inactive.
As for `Cc1cc(Nc2ccc(S(F)(F)(F)(F)F)cc2)n2ncnc2n1`, the “beta t1/2” value with Rattus norvegicus [10] turned out to be 14.5 h; in the data set with Rattus norvegicus [12] it was 33 h; with Rattus norvegicus [19], 11.4 h. For the same compound, the Vdss with Rattus norvegicus [11] was determined as 1.4 L/kg; in the data set with Rattus norvegicus [18] it was 1.5 L/kg. The ED50 in data set [13] was found to be 17 mg/kg. Besides, the outcome with Plasmodium berghei ANKA [14] and in the data set on Plasmodium berghei ANKA [20] was inactive. Besides, the Cmax in the data set on Rattus norvegicus [15] was found to be 31 µM. The F with Rattus norvegicus [16] is given as greater than 100%. The AUC with Rattus norvegicus [17] amounted to 101693 µM·min.
